Results published in ChEMBL document CHEMBL3421570, “Combinatorial Libraries As a Tool for the Discovery of Novel, Broad-Spectrum Antibacterial Agents Targeting the ESKAPE Pathogens” (J Med Chem, 2015).
Converted amounts (≈) assume the structure as drawn. The source made the active and inactive calls. The calls are words filed in the database; no cut-off is given here.

Columns and labels:
[1] = Selectivity index, ratio of IC50 for human A549 cells to MIC for Enterococcus faecium
[2] = Cytotoxicity against human A549 cells assessed as cell viability recovery at 225 uM after 48 hrs by MTT assay; assay type: cell-based; conditions: read-out: Activity
Method in brief: (§1)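 A549 cells grown in F-12K with L-glutamine, 10% FBS, 1% penicillin-streptomycin, seeded at 1.0 × 10^5 ml−1, allowed to adhere 24 h (37°C, 5% CO2), then exposed to compound in 45% w/v (2-hydroxypropyl)-β-cyclodextrin vehicle for 48 h. MTT 4 h, formazan solubilized in DMSO, absorbance 540 nm. Percent recovery versus vehicle-only; IC50 derived; at least three independent experiments.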

Staphylococcus aureus [3] = experiment: Effect on bacterial density of methicillin-resistant Staphylococcus aureus at MIC measured over 2 hrs period by time kill assay; assay type: functional, organism-based
Klebsiella pneumoniae [4] = experiment: Ratio of MIC for Klebsiella pneumoniae measured after 8 cycle passage to MIC for wild type Klebsiella pneumoniae; assay type: functional
Klebsiella pneumoniae [5] = experiment: Antimicrobial activity against Klebsiella pneumoniae assessed as inhibition of microbial growth after 24 hrs; assay type: functional
Method in brief: (§2)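 Broth microdilution against multidrug-resistant clinical ESKAPE isolates. Overnight cultures (TSB for Gram-positives, LB for Gram-negatives) diluted 1:1000 in fresh medium, compound in DMF (≤2.0% DMF) added at decreasing concentrations, 37°C.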

Enterococcus faecium [6] = experiment: Bactericidal activity against Enterococcus faecium after 24 hrs; assay type: functional
[7] = Selectivity index, ratio of IC50 for human A549 cells to MIC for Acinetobacter baumannii
[8] = Selectivity index, ratio of IC50 for human A549 cells to MIC for Enterobacter cloacae
Staphylococcus aureus [9] = experiment: Ratio of MIC for Staphylococcus aureus measured after 8 cycle passage to MIC for wild type Staphylococcus aureus; assay type: functional
Acinetobacter baumannii [10] = experiment: Antimicrobial activity against Acinetobacter baumannii assessed as inhibition of microbial growth after 24 hrs; assay type: functional; method in brief: as §2
Staphylococcus aureus [11] = experiment: Antimicrobial activity against Staphylococcus aureus USA300 strain FPR3757 infected in mouse model of lethal peritonitis assessed as mouse survival at 2 uM, im dosed 1 hr post infection and measured after 5 days post infection; assay type: functional, organism-based
Method in brief: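 Mice, six per group, infected i.p. with 1 × 10^8 CFU ml−1 S. aureus USA300 FPR3757 in PBS with 5% mucin. Compound given i.m. at 2 μM 1 h later; vehicle 45% w/v (2-hydroxypropyl)-β-cyclodextrin in water i.v.; vancomycin i.v. as control. Monitored twice daily for 5 days, pre-moribund animals euthanized. Survival compared by log-rank test.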

Enterococcus faecium [12] = experiment: Antimicrobial activity against Enterococcus faecium assessed as inhibition of microbial growth after 24 hrs; assay type: functional; method in brief: as §2
Staphylococcus aureus [13] = experiment: Antimicrobial activity against Staphylococcus aureus assessed as inhibition of microbial growth after 24 hrs; assay type: functional; method in brief: as §2
Pseudomonas aeruginosa [14] = experiment: Antimicrobial activity against Pseudomonas aeruginosa isolate 1414 assessed as inhibition of microbial growth in presence of 100 uM efflux pump inhibitor reserpine after 24 hrs; assay type: functional, organism-based
Enterobacter cloacae [15] = experiment: Induction of spontaneous mutation in Enterobacter cloacae at 2 to 10 MIC; assay type: functional, organism-based
Enterobacter cloacae [16] = experiment: Antibiofilm activity against Enterobacter cloacae incubated for 24 hrs followed by biofilm resuspension in PBS and measured after 24 hrs; assay type: functional
Method in brief: (§3)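 Biofilms grown 24 h in 96-well plates from overnight cultures standardized to OD600 0.5 in fresh medium (human serum only for S. aureus; TSB for Gram-positives, LB for Gram-negatives). Medium then replaced with fresh medium containing a concentration range above and below MIC, 37°C overnight. After 24 h biofilm resuspended in PBS, serially diluted, plated in duplicate, CFU counted after 24 h at 37°C. Activity relative to untreated; three technical replicates; MBEC50 reported.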

Enterococcus faecium [17] = experiment: Induction of spontaneous mutation in Enterococcus faecium at 2 to 10 MIC; assay type: functional, organism-based
Enterobacter cloacae [18] = experiment: Antimicrobial activity against Enterobacter cloacae assessed as inhibition of microbial growth after 24 hrs; assay type: functional; method in brief: as §2
[19] = Selectivity index, ratio of IC50 for human A549 cells to MIC for Pseudomonas aeruginosa
Staphylococcus aureus [20] = experiment: Induction of spontaneous mutation in Staphylococcus aureus at 2 to 10 MIC; assay type: functional, organism-based
A549 = experiment: Cytotoxicity against human A549 cells after 48 hrs by MTT assay; assay type: cell-based; conditions: A549, 48 h; method in brief: as §1
Enterobacter cloacae [21] = experiment: Antimicrobial activity against Enterobacter cloacae assessed as inhibition of microbial growth at 45 uM after 24 hrs; assay type: functional, organism-based
Method in brief: (§4)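 Broth microdilution single-concentration read: overnight cultures diluted 1:1000, compound in DMF (≤2.0%) added, 37°C for 24 h, growth inhibition scored visually by lack of turbidity; triplicate. Gram-positives grown in TSB, Gram-negatives in LB.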

Enterococcus faecium [22] = experiment: Antibiofilm activity against Enterococcus faecium incubated for 24 hrs followed by biofilm resuspension in PBS and measured after 24 hrs; assay type: functional; method in brief: as §3
Staphylococcus aureus [23] = experiment: Bactericidal activity against methicillin-resistant Staphylococcus aureus assessed as cell survival recovery at MIC measured after drug wash out after 120 mins by time kill assay; assay type: functional
Method in brief: (§5)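 MRSA from stationary phase was regrown 3 h in TSB and seeded at OD600 0.5. […] After 120 min, cells were centrifuged and washed, serially diluted and plated for CFU. Percent recovery is relative to no-drug controls.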

Pseudomonas aeruginosa [24] = experiment: Antimicrobial activity against Pseudomonas aeruginosa assessed as inhibition of microbial growth after 24 hrs; assay type: functional; method in brief: as §2
[25] = Cytotoxicity against human A549 cells assessed as cell viability recovery up to 125 uM after 48 hrs by MTT assay; assay type: cell-based; conditions: read-out: Activity; method in brief: as §1
Klebsiella pneumoniae [26] = experiment: Antimicrobial activity against Klebsiella pneumoniae assessed as inhibition of microbial growth at 45 uM after 24 hrs; assay type: functional, organism-based; method in brief: as §4
[27] = Selectivity index, ratio of IC50 for human A549 cells to MIC for Klebsiella pneumoniae
[28] = Induction of hemolysis in human RBC at 10 uM incubated for 15 mins; assay type: cell-based, Erythrocyte; conditions: red blood cells, read-out: Activity
Method in brief: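 Human RBCs from whole blood, resuspended 20% v/v in HA buffer (NaCl, CaCl2), compound 10 μM, 15 min at 37°C. Centrifuged 5,500 g for 1 min, supernatant OD543 read. Percent hemolysis against DMF vehicle (0%) and 1.0% Triton X-100 (100%); triplicate.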

Acinetobacter baumannii [29] = experiment: Antimicrobial activity against Acinetobacter baumannii assessed as inhibition of microbial growth at 45 uM after 24 hrs; assay type: functional, organism-based; method in brief: as §4
Klebsiella pneumoniae [30] = experiment: Antibiofilm activity against Klebsiella pneumoniae incubated for 24 hrs followed by biofilm resuspension in PBS and measured after 24 hrs; assay type: functional; method in brief: as §3
[31] = Selectivity index, ratio of IC50 for human A549 cells to MIC for Staphylococcus aureus
Acinetobacter baumannii [32] = experiment: Ratio of MIC for Acinetobacter baumannii measured after 8 cycle passage to MIC for wild type Acinetobacter baumannii; assay type: functional
Enterobacter cloacae [33] = experiment: Bactericidal activity against Enterobacter cloacae after 24 hrs; assay type: functional
Acinetobacter baumannii [34] = experiment: Antibiofilm activity against Acinetobacter baumannii incubated for 24 hrs followed by biofilm resuspension in PBS and measured after 24 hrs; assay type: functional; method in brief: as §3
Pseudomonas aeruginosa [35] = experiment: Induction of spontaneous mutation in Pseudomonas aeruginosa at 2 to 10 MIC; assay type: functional, organism-based; conditions: 2 to 10 x MIC
Pseudomonas aeruginosa [36] = experiment: Antimicrobial activity against Pseudomonas aeruginosa assessed as inhibition of microbial growth at 45 uM after 24 hrs; assay type: functional, organism-based; method in brief: as §4
Klebsiella pneumoniae [37] = experiment: Induction of spontaneous mutation in Klebsiella pneumoniae at 2 to 10 MIC; assay type: functional, organism-based
Pseudomonas aeruginosa [38] = experiment: Antibiofilm activity against Pseudomonas aeruginosa incubated for 24 hrs followed by biofilm resuspension in PBS and measured after 24 hrs; assay type: functional; method in brief: as §3
Klebsiella pneumoniae [39] = experiment: Bactericidal activity against Klebsiella pneumoniae after 24 hrs; assay type: functional
Pseudomonas aeruginosa [40] = experiment: Bactericidal activity against Pseudomonas aeruginosa after 24 hrs; assay type: functional
Staphylococcus aureus [41] = experiment: Bactericidal activity against methicillin-resistant Staphylococcus aureus at MIC measured after drug wash out after 120 mins by time kill assay; assay type: functional; method in brief: as §5
Enterococcus faecium [42] = experiment: Antimicrobial activity against Enterococcus faecium assessed as inhibition of microbial growth at 45 uM after 24 hrs; assay type: functional, organism-based; method in brief: as §4
Enterobacter cloacae [43] = experiment: Ratio of MIC for Enterobacter cloacae measured after 8 cycle passage to MIC for wild type Enterobacter cloacae; assay type: functional
Staphylococcus aureus [44] = experiment: Bactericidal activity against Staphylococcus aureus after 24 hrs; assay type: functional
Staphylococcus aureus [45] = experiment: Antibiofilm activity against Staphylococcus aureus incubated for 24 hrs followed by biofilm resuspension in PBS and measured after 24 hrs; assay type: functional; method in brief: as §3
Acinetobacter baumannii [46] = experiment: Bactericidal activity against Acinetobacter baumannii after 24 hrs; assay type: functional
Acinetobacter baumannii [47] = experiment: Induction of spontaneous mutation in Acinetobacter baumannii at 2 to 10 MIC; assay type: functional, organism-based
Staphylococcus aureus [48] = experiment: Antimicrobial activity against Staphylococcus aureus assessed as inhibition of microbial growth at 45 uM after 24 hrs; assay type: functional, organism-based; method in brief: as §4

SMILES: CCCCCCCN1C(=N)N(CCCC[C@H]2CNC(=N)N2CCC23C[C@H]4C[C@@H](C2)C[C@@H](C3)C4)C[C@@H]1CCCC
- Selectivity Index [1]: 88
- viability at 48 h, 225 µM [2]: 35%
- Activity (Staphylococcus aureus [3]): inactive
- Ratio (Klebsiella pneumoniae [4]): <=8
- MIC (Klebsiella pneumoniae [5]): 1.7 µM
- MBC90 (Enterococcus faecium [6]): 3.6 µM (≈ 1.95 µg/mL)
- Selectivity Index [7]: 88
- Selectivity Index [8]: 88
- Ratio (Staphylococcus aureus [9]): 16
- MIC (Acinetobacter baumannii [10]): 1.7 µM
- Activity (Staphylococcus aureus [11]): Active
- MIC (Enterococcus faecium [12]): 1.7 µM
- MIC (Staphylococcus aureus [13]): 1.7 µM
- growth inhibition (GI) (Pseudomonas aeruginosa [14]): Active
- Activity (Enterobacter cloacae [15]): inactive
- MBEC50 (Enterobacter cloacae [16]): 15 µM
- Activity (Enterococcus faecium [17]): inactive
- MIC (Enterobacter cloacae [18]): 1.7 µM
- Selectivity Index [19]: 88
- Activity (Staphylococcus aureus [20]): inactive
- IC50 (A549): 146 µM
- growth inhibition (GI) (Enterobacter cloacae [21]): Active
- MBEC50 (Enterococcus faecium [22]): 13 µM
- Survival (Staphylococcus aureus [23]): 0.2%
- MIC (Pseudomonas aeruginosa [24]): 1.7 µM
- viability at 48 h [25]: 53%
- growth inhibition (GI) (Klebsiella pneumoniae [26]): Active
- Selectivity Index [27]: 88
- hemolysis at 0.25 h, 10 µM [28]: 0.34%
- growth inhibition (GI) (Acinetobacter baumannii [29]): Active
- MBEC50 (Klebsiella pneumoniae [30]): 8.6 µM
- Selectivity Index [31]: 88
- Ratio (Acinetobacter baumannii [32]): <=8
- MBC90 (Enterobacter cloacae [33]): 2.7 µM (≈ 1.46 µg/mL)
- MBEC50 (Acinetobacter baumannii [34]): 24 µM
- Activity (Pseudomonas aeruginosa [35]): inactive
- growth inhibition (GI) (Pseudomonas aeruginosa [36]): Active
- Activity (Klebsiella pneumoniae [37]): inactive
- MBEC50 (Pseudomonas aeruginosa [38]): 5 µM
- MBC90 (Klebsiella pneumoniae [39]): 2.6 µM (≈ 1.41 µg/mL)
- MBC90 (Pseudomonas aeruginosa [40]): 2.8 µM (≈ 1.51 µg/mL)
- fold change (FC) (Staphylococcus aureus [41]): 2.5
- growth inhibition (GI) (Enterococcus faecium [42]): Active
- Ratio (Enterobacter cloacae [43]): <=8
- MBC90 (Staphylococcus aureus [44]): 2.9 µM (≈ 1.57 µg/mL)
- MBEC50 (Staphylococcus aureus [45]): 6.4 µM
- MBC90 (Acinetobacter baumannii [46]): 4.7 µM (≈ 2.54 µg/mL)
- Activity (Acinetobacter baumannii [47]): inactive
- growth inhibition (GI) (Staphylococcus aureus [48]): Active
